p47phox inh = p47phox/p22phox peptide binding inhibitors, primary screen, biochemical, uHTS, NADPH oxidase regulatory subunit. inhibition, % at 24.7 µM. fluorescence polarization, 2 h. AID 1274, 2008. hit rate 0.53% among 220,000;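 active = inhibition above about 30%, limit read from the data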;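 note: 0% = p47phox with labelled peptide and 100% = labelled peptide alone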
Target sequence (P14598 whole entry, looked up): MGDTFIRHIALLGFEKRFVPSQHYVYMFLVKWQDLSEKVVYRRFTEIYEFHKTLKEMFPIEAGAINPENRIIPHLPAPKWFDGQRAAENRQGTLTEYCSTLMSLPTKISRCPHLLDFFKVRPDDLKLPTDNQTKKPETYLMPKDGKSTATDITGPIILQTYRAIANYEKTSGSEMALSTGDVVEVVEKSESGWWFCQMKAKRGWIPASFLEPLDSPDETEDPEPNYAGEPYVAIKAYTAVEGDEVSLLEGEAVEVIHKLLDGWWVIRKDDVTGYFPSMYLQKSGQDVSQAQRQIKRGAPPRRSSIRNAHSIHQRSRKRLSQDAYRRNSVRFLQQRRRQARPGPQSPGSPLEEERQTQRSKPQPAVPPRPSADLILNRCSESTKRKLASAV
Dynein transport = inhibitors of GR-EGFP nuclear translocation, primary screen, dynein cargo transport inhibitor project, imaging, high-content, 3617.4 mouse cells. z-score, hits read low. test concentration mostly 20 µM; stimulated with dexamethasone, 1 µM; stronger effect = lower value. hit rate 0.47% among 220,000;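 active = plate z-score of nuclear minus cytoplasmic receptor signal below a set negative limit, without overly bright fluorescence or cell loss, cut at about -3.5 in these data, passing the limit was not always enough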;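 note: z-score of nuclear minus cytoplasmic ring GR-EGFP intensity difference per well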
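Buffer or medium: Induction medium lacking tetracycline, stripped serum | Also added: Dexamethasone agonist, 1.0 µM final, for 30 min | Timing: 48 h induction, 1 h compound, 30 min dex at 37 °C | Detection: Formaldehyde fixation, Hoechst nuclear stain, 10x automated fluorescence imaging | Measure: Nuclear versus cytoplasmic GR-EGFP signal, averaged per well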
pCIP destab = p/CIP-EGFP fusion destabilizers, primary screen, fluorescence, F442A cells. decrease of EGFP signal, % at 10 µM. 16 h. hit rate 0.01% among 290,000. Q05BA5;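 active = EGFP signal decrease of at least 30% at 10 µM or well 3 SD below plate mean, unless failing retest; inactive = the rest, including hits failing retest or dose response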
RAM inhibit = inhibitors of the yeast RAM network, primary screen, dse1pr::URA3 reporter, 5-FOA selection. S. cerevisiae dse1pr::URA3 reporter, 5-FOA growth OD615, 2 d; analog-sensitive cbk1-as2 kinase mutant strain. inhibition, % at 50 µM. hit rate 1.8% among 190,000;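 active = inhibition above a set limit, 3 SD over mean compound inhibition, cut at about 8.4% in these data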;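 note: 0% = DMSO-only wells with no growth and 100% = 10 µM 1-NA-PP1 full growth; inhibition rescues growth on 5-FOA so higher OD means more RAM inhibition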
Dynein inh conf = dynein cargo transport inhibitors, GR-EGFP translocation, confirmation, imaging, high-content imaging, GR-EGFP cells | calls only at 20 µM | hit rate 69% among 1,000 | 3617.4 GR-EGFP nuclear translocation imaging, dexamethasone-induced | shares compounds with Dynein transport;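 active = inhibition of receptor movement into the nucleus at or above a set limit in both runs, with normal cell brightness and cell count; inconclusive = limit reached in only one run, brightness and count normal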;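 note: dexamethasone at 1 µM final in well for 30 min; nuclear minus cytoplasmic GR-EGFP mean intensity difference in channel 2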
* marks the source's active call; other numbers are inactive results; i = inactive; ? = inconclusive; nt = no result given; + = active, no number. An excerpt weighted towards active compounds, which were near 1.9% of everything screened.

SMILES	p47phox inh	Dynein transport	pCIP destab	RAM inhibit	Dynein inh conf
COc1cccc(Cl)c1NC(=O)N1CCc2c([nH]c3ccccc23)C1C(F)(F)F (stereo not drawn)	-6	-0.65	-9	nt	nt
COc1ccc(N(C)C(=S)Oc2ccc(C(=O)Nc3ccccc3)cc2)cc1	4	-1.2	10	3	nt
O=c1cc(C(Cl)(Cl)Cl)oc2c1ccc1ccccc12	-15	-4*	-20	4	+
Cc1cc(Sc2ncnc(N)c2[N+](=O)[O-])ncn1	-1	-5.7*	-9	0	+
CC(=O)Nc1ccc(S(=O)(=O)Nc2ccccc2C(=O)N2CCCCC2)cc1	nt	nt	-13	nt	nt
CC(=O)c1ccc(NC(=O)CSc2nnc(-c3ccco3)c(-c3ccco3)n2)cc1	-1	-0.79	-16	3	nt
O=C(O)/C=C/C(=O)Nc1ccccc1C(=O)OCC(=O)c1ccc2c(c1)OCCO2	0	-1.7	-7	1	nt
Cc1ccc(C)c(NS(=O)(=O)c2cc(C(=O)NCCSC3CCCCC3)ccc2C)c1	-36	0.53	0	8	nt
C=C(CCC(=O)c1ccccc1)C(=O)c1ccccc1	2	-3.8*	1	-2	+
NC1=NC(=O)/C(=C/c2ccc(Cl)cc2Cl)S1	nt	nt	9	nt	nt
O=C(NCCC1=CCCCC1)c1coc(=O)c(Br)c1	-7	-6*	-35	5	?
Cc1cc(Sc2nc(N)ncc2[N+](=O)[O-])ncn1	-7	-5*	22	2	+
CCOC(=O)c1ccc(NC(=O)c2ccc(NC(=O)c3ccccc3)cc2)cc1	-13	0.57	3	4	nt
CC(=O)Nc1sc(/C(C#N)=C/c2ccc(Cl)c(Cl)c2)nc1-c1ccc(C)cc1	-8	-5.9*	-96	3	+
CCOC(=O)c1nc(S(C)(=O)=O)ncc1Cl	-1	-5.1*	-24	1	i
Cc1cccc(C)c1N=Nc1c(C)cc(O)cc1C	nt	nt	2	nt	nt
O=C1/C(=C/c2ccc(N3CCCC3)cc2)NC(=S)N1C1CC1	-102	-5	-20	1	+
COC(=O)c1cc(=O)n(Cc2ccc3c(c2)OCO3)c(=Nc2ccc(F)c(Cl)c2)s1	-3	-3.6*	-4	3	+
O=C(Cc1c(F)cccc1Cl)Nc1ccccc1-c1ccccc1	nt	nt	-7	nt	nt
C=CCn1c(Sc2ncc([N+](=O)[O-])s2)n[nH]c1=O	4	-5.7*	-16	nt	+
Cn1c(=O)c(Nc2ccc(Cl)cc2)c2c3c(cccc31)C(=O)c1ccccc1-2	-39	-4.3	-129	3	+
O=C(CSc1nnc(Cc2cccs2)n1Cc1ccco1)Nc1cccc(Cl)c1	-3	-0.4	3	3	nt
O=C(OCC(=O)c1ccc(Cl)cc1Cl)c1ccc2c(c1)C(=O)N(c1cccc3ncccc13)C2=O	0	-0.67	0	4	nt
CC(=O)Nc1c([N+](=O)[O-])cc(C)c(Cl)c1[N+](=O)[O-]	5	-5.8*	-6	3	+
COC(=O)C1CSC(C(=O)OC)N1C(=O)Nc1c(C)cccc1C (stereo not drawn)	-7	-0.28	-17	0	nt
SMILES	p47phox inh	Dynein transport	pCIP destab	RAM inhibit	Dynein inh conf
Cc1c(NC(=O)CN2CCN(c3ccc(O)cc3)CC2)c(=O)n(-c2ccccc2)n1C	10	0.078	6	1	nt
O=C(C[n+]1ccc(-c2nnc3n2CCCCC3)cc1)c1ccc(Cl)cc1	-9	0.83	2	nt	nt
CCn1c(=O)cc(C(=O)OC)sc1=Nc1ccc(F)c(F)c1	-2	-3.9*	-4	1	+
Nc1ncnc2c1C1(CCCCC1)Cc1ccccc1-2	-1	-0.26	-9	1	nt
O=C(Nc1ccccc1)c1c2c(nc3ccccc13)CCCC2	-15	1.2	-10	nt	nt
CNC(=S)N(CCc1c(C)[nH]c2ccc(Cl)cc12)Cc1cccs1	-14	0.47	-4	6	nt
O=C(NNC(=O)c1ccccc1OCc1ccc(F)cc1)c1ccccc1O	nt	nt	-14	nt	nt
Cc1cc(SCC(=O)N(C)C2CCS(=O)(=O)C2)nc2c(C)cccc12 (stereo not drawn)	-8	2.5	-11	0	nt
COc1ccc(NC(=S)NCCC(c2ccccc2)c2ccccc2)c(OC)c1	-15	-0.44	1	8	nt
CCCn1c(CC)nc([N+](=O)[O-])c1S(=O)(=O)c1ccccc1	0	-5.1*	-6	3	+
COC(=O)c1cc(=O)n(Cc2ccccc2)c(=NCc2ccccc2)s1	-1	-2.6	12	6	nt
COCCCNC(=S)N1CCCN(c2nc3cc(C)c(C)cc3cc2C#N)CC1	-12	-0.54	-3	4	nt
COc1cc(NC(=O)COc2ccccc2Cl)ccc1NC(=O)c1cccs1	nt	nt	-3	nt	nt
Cc1cccc(CSC(Nc2ccc(F)cc2)=C(C#N)C#N)c1	-8	-1	-14	7	nt
O=C(COc1ccc(Cl)cc1)NCCNc1ccc([N+](=O)[O-])cc1	nt	nt	4	nt	nt
COc1ccc(S(=O)(=O)Nc2ccc(O)c3ccccc23)cc1	-17	-3.7*	-9	1	i
C/C(=N/NC(N)=S)c1ccc(Br)s1	-14	-1.3	4	0	nt
Cc1ccc(NS(=O)(=O)c2c(C)nc3sccn3c2=O)cc1C	nt	nt	-15	nt	nt
CC1CCN(CCCNC(=O)c2ccc3c(Cl)c4c(nc3c2)CCCC4)CC1	-1	-5*	-5	nt	+
Cc1ccc(N2C(=N)/C(=C3/Nc4ccccc4S3)C(c3ccccc3)C2=O)cc1 (stereo not drawn)	-5	-3.6*	-3	5	+
O=C(NCCCN1CCCCCC1)c1ccc2c(Cl)c3c(nc2c1)CCCC3	8	-3.7*	4	0	+
CCCN(CCC)S(=O)(=O)c1ccc(Cl)c([N+](=O)[O-])c1	-1	-3.5*	-3	0	?
O=c1[nH]nc(-c2ccc(OCc3ccc(Cl)cc3Cl)cc2)o1	nt	nt	-14	nt	nt
CCN(CC)Cc1cc(O)c(CN(CC)CC)cc1O	46*	-4.9*	-8	1	+
O=C(Nc1cccc(C(=O)O)c1)/C(=C\c1ccc2c(c1)OCO2)NC(=O)c1ccc(Br)cc1	-8	-0.29	12	4	nt
SMILES	p47phox inh	Dynein transport	pCIP destab	RAM inhibit	Dynein inh conf
CCc1ccc(NS(=O)(=O)c2cccs2)cc1	-20	-4.1	2	-1	i
CC(C)N(C(=O)COC(=O)c1ccccc1C(=O)c1ccc(Cl)c([N+](=O)[O-])c1)C(C)C	-7	-3.6*	3	3	i
O=C(CCl)N1N=C(c2cccs2)CC1c1ccco1 (stereo not drawn)	-5	-4.7*	-11	2	+
CCN1CCN(Cc2c(O)ccc3c2O/C(=C\C=C\c2ccccc2)C3=O)CC1	-69	-4.9*	15	1	+
Cc1cc(C)cc(N=Cc2[nH]c3ccc(Br)c(Cl)c3c2O)c1	-17	-9.1	5	0	+
Clc1ccc(-c2csc3ncnc(Cl)c23)cc1	-5	-4*	-4	4	+

Screens as filed in PubChem.
